Data as given in ChEMBL document CHEMBL1158989, “Synthesis and evaluation of hydroxylated flavones and related compounds as potential inhibitors of the protein-tyrosine kinase p56lck” (J Nat Prod, 1991).
In brackets after ≈: the same amount, converted by molar mass.

Experiment: Inhibition of bovine thymus p56LCK-catalyzed phosphorylation of angiotensin 1 by SDS-PAGE
Design: species or system Bos taurus
Procedure, shortened: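 p56lck partially purified from bovine thymus (DEAE-cellulose, heparin-agarose, butyl-agarose chromatography). Substrate angiotensin I 1.2 mM with [γ-32P]ATP 50 μM. Reactions held 8% DMSO as inhibitor carrier; DMSO-only controls. Inhibitors tested at seven concentrations, 0.8 to 800 μg/ml. IC50 read graphically as half-maximal inhibition relative to DMSO controls.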

IC50	SMILES
4 µg/mL (≈ 14.8 µM)	O=c1cc(-c2ccc(O)cc2)oc2cc(O)cc(O)c12 [APIGENIN]
43 µg/mL (≈ 169 µM)	O=c1cc(-c2ccc(O)cc2)oc2cc(O)ccc12
> 800 µg/mL	COc1ccc2oc(-c3cc(OC)c(OC)c(OC)c3)cc(=O)c2c1
48 µg/mL (≈ 178 µM)	O=c1cc(-c2cccc(O)c2)oc2c(O)c(O)ccc12
> 800 µg/mL	COc1ccc2c(=O)cc(-c3cc(OC)c(OC)c(OC)c3)oc2c1
80 µg/mL (≈ 315 µM)	O=c1cc(-c2cccc(O)c2)oc2cccc(O)c12
80 µg/mL (≈ 281 µM)	COc1cc(O)c2c(=O)cc(-c3ccc(O)cc3)oc2c1 [GENKWANIN]
> 800 µg/mL	COc1cc(-c2cc(=O)c3ccc(OC(C)=O)cc3o2)cc(OC)c1O
400 µg/mL (≈ 1270 µM)	COc1cc(-c2cc(=O)c3ccc(O)cc3o2)cc(OC)c1O
44 µg/mL (≈ 119 µM)	CC(C)(C)[Si](C)(C)Oc1ccc(-c2cc(=O)c3cc(O)ccc3o2)cc1
40 µg/mL (≈ 90 µM)	COc1cc(-c2cc(=O)c3ccc(O)c(O)c3o2)cc(OC)c1O[Si](C)(C)C(C)(C)C
20 µg/mL (≈ 60.9 µM)	COc1cc(-c2cc(=O)c3cc(O)ccc3o2)cc(OC)c1OC
7.7 µg/mL (≈ 25.8 µM)	COc1cc(-c2cc(=O)c3ccccc3o2)cc(OC)c1O
360 µg/mL (≈ 977 µM)	CC(C)(C)[Si](C)(C)Oc1ccc(-c2cc(=O)c3ccc(O)cc3o2)cc1
> 800 µg/mL	COc1cc(-c2cc(=O)c3ccc(O)cc3o2)cc(OC)c1OC
> 800 µg/mL	COc1cc(-c2cc(=O)c3ccc(OC(C)=O)cc3o2)cc(OC)c1O[Si](C)(C)C(C)(C)C
30 µg/mL (≈ 99.3 µM)	O=c1c(O)c(-c2cc(O)cc(O)c2)oc2cc(O)cc(O)c12

IC50	SMILES
120 µg/mL (≈ 504 µM)	O=c1cc(-c2ccc(O)cc2)oc2ccccc12
664 µg/mL (≈ 1930 µM)	O=c1cc(-c2ccc(OCc3ccccc3)cc2)oc2cc(O)ccc12
30 µg/mL (≈ 118 µM)	O=c1cc(-c2ccc(O)cc2)oc2ccc(O)cc12
4 µg/mL (≈ 15.7 µM)	O=c1cc(-c2cccc(O)c2)oc2ccc(O)cc12
41 µg/mL (≈ 130 µM)	COc1cc(-c2cc(=O)c3cc(O)ccc3o2)cc(OC)c1O
80 µg/mL (≈ 336 µM)	O=c1cc(-c2ccccc2)oc2cc(O)ccc12 [7-HYDROXYFLAVONE]
160 µg/mL (≈ 373 µM)	COc1cc(-c2cc(=O)c3cc(O)ccc3o2)cc(OC)c1O[Si](C)(C)C(C)(C)C
5 µg/mL (≈ 19.7 µM)	O=c1cc(-c2ccccc2)oc2cc(O)cc(O)c12 [CHRYSIN]
656 µg/mL (≈ 1530 µM)	COc1cc(-c2cc(=O)c3ccc(O)cc3o2)cc(OC)c1O[Si](C)(C)C(C)(C)C
4 µg/mL (≈ 15.7 µM)	O=c1cc(-c2ccc(O)cc2)oc2cccc(O)c12
> 800 µg/mL	COc1cc(-c2cc(=O)c3ccc(OC(C)=O)c(OC(C)=O)c3o2)cc(OC)c1O[Si](C)(C)C(C)(C)C
10 µg/mL (≈ 39.3 µM)	O=c1cc(-c2cccc(O)c2)oc2cc(O)ccc12
4 µg/mL (≈ 14 µM)	O=c1c(O)c(-c2ccc(O)c(O)c2)oc2cc(O)ccc12 [FISETIN]
> 800 µg/mL	O=c1cc(-c2ccc(OCc3ccccc3)cc2)oc2cccc(O)c12
80 µg/mL (≈ 296 µM)	O=c1c(O)c(-c2ccccc2)oc2cc(O)cc(O)c12 [GALANGIN]
136 µg/mL (≈ 395 µM)	COc1cc(-c2cc(=O)c3ccc(O)c(O)c3o2)cc(OC)c1OC
80 µg/mL (≈ 315 µM)	O=c1cc(-c2ccccc2)oc2c(O)c(O)ccc12 [7,8-DIHYDROXYFLAVONE]

SMILES	IC50
O=c1cc(-c2ccc(O)c(O)c2)oc2cc(O)cc(O)c12 [LUTEOLIN]	10 µg/mL (≈ 34.9 µM)
O=c1c(O)c(-c2ccc(O)c(O)c2)oc2cc(O)cc(O)c12 [QUERCETIN]	4 µg/mL (≈ 13.2 µM)
COc1cc(-c2oc3cc(O)cc(O)c3c(=O)c2O)cc(OC)c1O [SYRINGETIN]	24 µg/mL (≈ 69.3 µM)
